Measured values: ChEMBL document CHEMBL1799919, “Design, synthesis, biological evaluation, and structure-activity relationships of substituted phenyl 4-(2-oxoimidazolidin-1-yl)benzenesulfonates as new tubulin inhibitors mimicking combretastatin A-4” (J Med Chem, 2011)
Active and inactive are the calls of the source. No cut-off for these calls is given here.

Tests used:
CHO-VV 3-2 = test: Antiproliferative activity against colchicine- and vinblastine-resistant CHO-VV 3-2 cells after 48 hrs by sulforhodamine B assay; settings: Cricetulus griseus, CHO-VV 3-2, 48 h
M21 [1] = test: Cell cycle arrest in human M21 cells assessed as accumulation at G0/G1 phase at 5 times IC50 after 24 hrs using propidium iodide staining by flow cytometric analysis (reference value: 61%); type: functional
CCRF-CEM = test: Antiproliferative activity against human CEM cells after 48 hrs by sulforhodamine B assay; type: functional, cell-based
CHO-TAX 5-6 [2] = test: Resistant ratio of IC50 for paclitaxel-resistant CHO-TAX 5-6 cells to IC50 for CHO cells; type: functional, Cricetulus griseus
Procedure, shortened: (§1)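 Ratio of the IC50 in the resistant line (CEM-VLB, CHO-TAX 5-6 or CHO-VV 3-2) to the IC50 in its parental line (CEM or CHO).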

M21 [3] = test: Disruption of cytoskeleton microtubule structure of human M21 cells at 5 times IC50 after 16 hrs by indirect immunofluorescence assay; type: functional, cell-based
Procedure, shortened: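 Fixed in 3.7% formaldehyde, permeabilized with saponin, and stained with anti-β-tubulin (TUB 2.1), Alexa-488 secondary and DAPI. Microtubule structure scored by fluorescence microscopy.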

[4] = Antiproliferative activity against mouse P388D1 cells after 48 hrs by sulforhodamine B assay; type: functional, cell-based; settings: P388D1, 48 h
HT-1080 [5] = test: Antivasculogenic activity against human HT1080 cells xenografted in chicken chorioallantoic membrane assessed as inhibition of tumor growth at 3 ug per egg, iv measured on day 14 by CAM assay; type: functional
K562 = test: Antiproliferative activity against human K562 cells after 48 hrs by sulforhodamine B assay; type: functional, cell-based; settings: K562, 48 h
DU-145 = test: Antiproliferative activity against human DU145 cells after 48 hrs by sulforhodamine B assay; type: functional, cell-based; settings: DU-145, 48 h
M21 [6] = test: Cell cycle arrest in human M21 cells assessed as accumulation at G2/M phase at 5 times IC50 after 24 hrs using propidium iodide staining by flow cytometric analysis (reference value: 9%); type: functional
M21 [7] = test: Antiproliferative activity against human M21 cells after 48 hrs by sulforhodamine B assay; type: functional, cell-based; settings: M21, 48 h
HT-29 = test: Antiproliferative activity against human HT-29 cells after 48 hrs by sulforhodamine B assay; type: functional, cell-based; settings: HT-29, 48 h
MDA-MB-231 [8] = test: Displacement of N,N'-ethylenebis(iodoacetamide) from colchicine-binding site of beta-tubulin in human MDA-MB-231 cells at 1000 times IC50 preincubated for after 2 hrs before N,N'-ethylenebis(iodoacetamide) addition measured after 1.5 hrs by chemiluminescence assay; type: cell-based
Procedure, shortened: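 EBI (100 μM final) added for 1.5 h at 37 °C; controls received 0.5% DMSO. Lysates (20 μg protein) run on 10% SDS-PAGE and blotted with anti-β-tubulin (TUB 2.1). β-tubulin–EBI adduct band detected by ECL.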

SK-OV-3 = test: Antiproliferative activity against human SKOV3 cells after 48 hrs by sulforhodamine B assay; type: functional, cell-based; settings: SK-OV-3, 48 h
L1210 = test: Antiproliferative activity against mouse L1210 cells after 48 hrs by sulforhodamine B assay; type: functional, cell-based; settings: L1210, 48 h
HT-1080 [9] = test: Antiproliferative activity against human HT1080 cells after 48 hrs by sulforhodamine B assay; type: functional, cell-based; settings: HT-1080, 48 h
CHO = test: Antiproliferative activity against CHO cells after 48 hrs by sulforhodamine B assay; type: functional, cell-based; settings: Cricetulus griseus
M21 [10] = test: Cell cycle arrest in human M21 cells assessed as accumulation at S phase at 5 times IC50 after 24 hrs using propidium iodide staining by flow cytometric analysis (reference value: 30%); type: functional
CEM-VLB = test: Resistant ratio of IC50 for multidrug-resistant human CEM-VLB cells to IC50 for human CEM cells; type: functional
Procedure, shortened: as §1

[11] = Antiproliferative activity against multidrug-resistant human CEM/VLB cells after 48 hrs by sulforhodamine B assay; type: functional
CHO-TAX 5-6 [12] = test: Antiproliferative activity against paclitaxel-resistant CHO-TAX 5-6 cells after 48 hrs by sulforhodamine B assay; type: functional, cell-based; settings: Cricetulus griseus, CHO-TAX 5-6, 48 h
[13] = Toxicity against fertilized chicken embryo assessed as mortality at 3 ug per egg, iv by CAM assay; type: organism-based, Gallus gallus; settings: in vivo, read-out: Activity
Procedure, shortened: (§2)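 Fertilized chicken eggs incubated 10 days with automatic turning, then static. HT-1080 cells (3.5 × 10^5 cells/egg) grafted onto exposed CAM. On day 11, drug in DMSO diluted into cremophor/ethanol/PBS (6.25/6.25/87.5 v/v) excipient, DMSO below 0.5%, 100 μL injected iv into 10-12 eggs. Eggs incubated to day 17, dead embryos counted. Untreated eggs used for normalization. Two independent experiments, at least 10 eggs each.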

MDA-MB-231 [14] = test: Antiproliferative activity against human MDA-MB-231 cells after 48 hrs by sulforhodamine B assay; type: functional, cell-based; settings: MDA-MB-231, 48 h
[15] = Antiproliferative activity against mouse B16F0 cells after 48 hrs by sulforhodamine B assay; type: functional, cell-based; settings: B16F0, 48 h
MCF7 = test: Antiproliferative activity against human MCF7 cells after 48 hrs by sulforhodamine B assay; type: functional, cell-based; settings: MCF7, 48 h
[16] = Toxicity against fertilized chicken embryo assessed as mortality at 1 ug per egg, iv by CAM assay; type: organism-based, Gallus gallus; settings: in vivo, read-out: Activity
Procedure, shortened: as §2

HT-1080 [17] = test: Antivasculogenic activity against human HT1080 cells xenografted in chicken chorioallantoic membrane assessed as inhibition of tumor growth at 1 ug per egg, iv measured on day 14 by CAM assay; type: functional; parameters: scale not given: the % may be the effect or the level left

| SMILES | IC50 (CHO-VV 3-2) [nM] | Activity (M21 [1]) [%] | IC50 (CCRF-CEM) [nM] | Ratio IC50 (CHO-TAX 5-6 [2]) | Activity (M21 [3]) | IC50 [4] [nM] | Activity (HT-1080 [5]) | IC50 (K562) [nM] | IC50 (DU-145) [nM] | Activity (M21 [6]) [%] | IC50 (M21 [7]) [nM] | IC50 (HT-29) [nM] | inhibition (MDA-MB-231 [8]) | IC50 (SK-OV-3) [nM] | IC50 (L1210) [nM] | IC50 (HT-1080 [9]) [nM] | IC50 (CHO) [nM] | Activity (M21 [10]) [%] | Ratio IC50 (CEM-VLB) | IC50 (MCF7) [nM] | further results |
| --- | --- | --- | --- | --- | --- | --- | --- | --- | --- | --- | --- | --- | --- | --- | --- | --- | --- | --- | --- | --- | --- |
| O=C1NCCN1c1ccc(S(=O)(=O)Oc2c(F)cccc2F)cc1 | 74 | 5 | 68 | 0.52 | Active | 76 | Active | 65 | 170 | 62 | 15 | 29 | Active | 72 | 67 | 65 | 73 | 33 | 1.3 | 32 | IC50 [11]: 87 nM; IC50 (CHO-TAX 5-6 [12]): 38 nM; mortality [13]: 13%; IC50 (MDA-MB-231 [14]): 100 nM; IC50 [15]: 91 nM |
| O=C1NCCN1c1ccc(S(=O)(=O)Oc2cccc(Cl)c2)cc1 | 20 | 2 | 17 | 0.52 | Active | 19 | 46% | 16 | 58 | 79 | 9.2 | 15 | Active | 22 | 17 | 19 | 18 | 19 | 1.2 | 13 | IC50 [11]: 20 nM; IC50 (CHO-TAX 5-6 [12]): 9.3 nM; mortality [13]: 0%; IC50 (MDA-MB-231 [14]): 45 nM; IC50 [15]: 46 nM |
| COc1ccc(/C=C\c2cc(OC)c(OC)c(OC)c2)cc1O [COMBRETASTATIN A4] | – | 2 | – | – | Active | – | 45% | – | – | 98 | 4.3 | 61 | Active | – | – | – | – | 0 | – | 5.6 | mortality [16]: 18%; Activity (HT-1080 [17]): 48%; mortality [13]: 41% |
| COc1cc(OS(=O)(=O)c2ccc(N3CCNC3=O)cc2)cc(OC)c1OC | 8.2 | 1 | 7.1 | 0.41 | Active | 2.7 | – | 2.5 | 8.5 | 98 | 4 | 4 | Active | 6.1 | 5.4 | 5.9 | 7.4 | 1 | 1.3 | 5 | mortality [16]: 8%; IC50 [11]: 9.5 nM; Activity (HT-1080 [17]): 39%; IC50 (CHO-TAX 5-6 [12]): 3 nM; IC50 (MDA-MB-231 [14]): 9.4 nM; IC50 [15]: 9.2 nM |
| Cc1ccc(C)c(OS(=O)(=O)c2ccc(N3CCNC3=O)cc2)c1 | 21 | 3 | 19 | 0.78 | Active | 19 | Active | 18 | 57 | 77 | 8.5 | 10 | Active | 29 | 21 | 24 | 18 | 20 | 1.2 | 14 | IC50 [11]: 23 nM; IC50 (CHO-TAX 5-6 [12]): 14 nM; mortality [13]: 13%; IC50 (MDA-MB-231 [14]): 69 nM; IC50 [15]: 49 nM |
